Tested on: Cucumis sativus
Assay: Herbicidal activity against Cucumis sativus (cucumber) seeds assessed as inhibition of cucumber root at 28 degC for 3 days with 10 hr of lighting and 14 h in the dark
Type: functional, organism-based
Method in brief: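 Compound dissolved in acetone with a drop of Tween 80, then diluted with water to the required concentrations. Five mL was applied to filter paper in Petri dishes, with 10 cucumber seeds pre-soaked in water for 6 h. Taproot length was read at 72 h as percent inhibition versus control. Three replicates at each of five or six concentrations; IC50 by log-probit regression.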

| SMILES | IC50 |
| --- | --- |
| COP(=O)(OC)C(C)OC(=O)COc1ccc(Cl)cc1 (stereo not drawn) | 0.427 µM |
| COP(=O)(OC)C(C)OC(=O)COc1ccc(Cl)cc1C (stereo not drawn) | 0.437 µM |
| COP(=O)(OC)C(C)OC(=O)COc1ccc(Cl)c(C)c1 (stereo not drawn) | 2.95 µM |
| COP(=O)(OC)C(C)OC(=O)COc1cc(C)ccc1Cl (stereo not drawn) | 49 µM |
| COP(=O)(OC)C(C)OC(=O)COc1cccc(Cl)c1Cl (stereo not drawn) | 209 µM |
| COP(=O)(OC)C(C)OC(=O)COc1cccc(F)c1 (stereo not drawn) | 112 µM |
| COP(=O)(OC)C(C)OC(=O)COc1ccc(F)cc1 (stereo not drawn) | 1.51 µM |
| COP(=O)(OC)C(OC(=O)COc1cccc(F)c1)C(Cl)(Cl)Cl (stereo not drawn) | 83.2 µM |
| COP(=O)(OC)C(OC(=O)COc1ccc(F)cc1)C(Cl)(Cl)Cl (stereo not drawn) | 1.17 µM |
| COP(=O)(OC)C(OC(=O)COc1ccc(Cl)cc1)C(Cl)(Cl)Cl (stereo not drawn) | 0.724 µM |
| COP(=O)(OC)C(OC(=O)COc1c(Cl)cccc1Cl)C(Cl)(Cl)Cl (stereo not drawn) | 115 µM |
| COP(=O)(OC)C(OC(=O)COc1cccc(Cl)c1Cl)C(Cl)(Cl)Cl (stereo not drawn) | 70.8 µM |
| COP(=O)(OC)C(OC(=O)COc1ccc(Cl)cc1C)C(Cl)(Cl)Cl (stereo not drawn) | 0.398 µM |
| COP(=O)(OC)C(OC(=O)COc1ccc(Cl)c(C)c1)C(Cl)(Cl)Cl (stereo not drawn) | 3.47 µM |
| COP(=O)(OC)C(OC(=O)COc1cc(C)ccc1Cl)C(Cl)(Cl)Cl (stereo not drawn) | 75.9 µM |
| COP(=O)(OC)C(OC(=O)COc1cccc(C(F)(F)F)c1)c1cccc(Cl)c1 (stereo not drawn) | 14.5 µM |
| COP(=O)(OC)C(OC(=O)COc1cccc(C(F)(F)F)c1)c1ccc(Cl)c(Cl)c1 (stereo not drawn) | 8.32 µM |
| COP(=O)(OC)C(OC(=O)COc1cccc(C(F)(F)F)c1)c1ccc(C)cc1 (stereo not drawn) | 7.41 µM |
| COP(=O)(O)C(OC(=O)COc1ccc(Cl)cc1Cl)c1ccco1 (stereo not drawn) | 0.447 µM |
| COP(=O)(O)C(OC(=O)COc1ccc(Cl)cc1Cl)c1ccccn1 (stereo not drawn) | 0.575 µM |

| SMILES | IC50 |
| --- | --- |
| COP(=O)(O)C(OC(=O)COc1ccc(Cl)cc1Cl)c1ccccc1 (stereo not drawn) | 0.955 µM |
| COP(=O)(O)C(OC(=O)COc1ccc(Cl)cc1Cl)c1ccccc1Cl (stereo not drawn) | 0.912 µM |
| COP(=O)(O)C(OC(=O)COc1ccc(Cl)cc1Cl)c1ccc(Cl)cc1 (stereo not drawn) | 1.32 µM |
| COP(=O)(O)C(OC(=O)COc1ccc(Cl)cc1Cl)c1ccc(Cl)cc1Cl (stereo not drawn) | 1.02 µM |
| COP(=O)(O)C(OC(=O)COc1ccc(Cl)cc1Cl)c1ccc(Cl)c(Cl)c1 (stereo not drawn) | 0.891 µM |
| COc1ccc(C(OC(=O)COc2ccc(Cl)cc2Cl)P(=O)(O)OC)cc1 (stereo not drawn) | 0.955 µM |
| COP(=O)(O)C(OC(=O)COc1ccc(Cl)cc1Cl)c1ccc(F)cc1 (stereo not drawn) | 0.776 µM |
| COP(=O)(O)C(OC(=O)COc1ccc(Cl)cc1Cl)c1cccc([N+](=O)[O-])c1 (stereo not drawn) | 1.23 µM |
| COP(=O)(O)C(OC(=O)COc1ccc(Cl)cc1Cl)c1ccc(C)cc1 (stereo not drawn) | 1.35 µM |
| COP(=O)(OC)C(C)OC(=O)COc1c(Cl)cccc1Cl (stereo not drawn) | 100 µM |
| COP(=O)(OC)C(OC(=O)COc1cccc(F)c1)c1cccs1 (stereo not drawn) | 126 µM |
| COP(=O)(OC)C(OC(=O)COc1ccc(F)cc1)c1cccs1 (stereo not drawn) | 2.63 µM |
| COP(=O)(OC)C(OC(=O)COc1ccc(Cl)cc1Cl)c1cccs1 (stereo not drawn) | 0.282 µM |
| COP(=O)(OC)C(OC(=O)COc1ccc(Cl)cc1)c1cccs1 (stereo not drawn) | 0.575 µM |
| COP(=O)(OC)C(OC(=O)COc1c(Cl)cccc1Cl)c1cccs1 (stereo not drawn) | 178 µM |
| COP(=O)(OC)C(OC(=O)COc1cccc(Cl)c1Cl)c1cccs1 (stereo not drawn) | 589 µM |
| COP(=O)(OC)C(OC(=O)COc1ccc(Cl)cc1C)c1cccs1 (stereo not drawn) | 0.468 µM |
| COP(=O)(OC)C(OC(=O)COc1ccc(Cl)c(C)c1)c1cccs1 (stereo not drawn) | 2.34 µM |
| COP(=O)(OC)C(OC(=O)COc1cc(C)ccc1Cl)c1cccs1 (stereo not drawn) | 51.3 µM |
| COP(=O)(OC)C(OC(=O)COc1cccc(F)c1)c1ccccc1 (stereo not drawn) | 112 µM |

| SMILES | IC50 |
| --- | --- |
| COP(=O)(OC)C(OC(=O)COc1ccc(F)cc1)c1ccccc1 (stereo not drawn) | 1.51 µM |
| COP(=O)(OC)C(OC(=O)COc1ccc(Cl)cc1)c1ccccc1 (stereo not drawn) | 0.427 µM |
| COP(=O)(OC)C(OC(=O)COc1c(Cl)cccc1Cl)c1ccccc1 (stereo not drawn) | 85.1 µM |
| COP(=O)(OC)C(OC(=O)COc1cccc(Cl)c1Cl)c1ccccc1 (stereo not drawn) | 229 µM |
| COP(=O)(OC)C(OC(=O)COc1ccc(Cl)cc1C)c1ccccc1 (stereo not drawn) | 0.355 µM |
| COP(=O)(OC)C(OC(=O)COc1ccc(Cl)c(C)c1)c1ccccc1 (stereo not drawn) | 2.57 µM |
| COP(=O)(OC)C(OC(=O)COc1cc(C)ccc1Cl)c1ccccc1 (stereo not drawn) | 72.4 µM |
| COP(=O)(OC)C(OC(=O)COc1cccc(C(F)(F)F)c1)c1ccccc1Cl (stereo not drawn) | 7.94 µM |
| COP(=O)(OC)C(OC(=O)COc1cccc(C(F)(F)F)c1)c1ccc(Cl)cc1 (stereo not drawn) | 6.92 µM |
| COP(=O)(OC)C(OC(=O)COc1cccc(F)c1)c1ccco1 (stereo not drawn) | 67.6 µM |
| COP(=O)(OC)C(OC(=O)COc1ccc(F)cc1)c1ccco1 (stereo not drawn) | 1.82 µM |
| COP(=O)(OC)C(OC(=O)COc1ccc(Cl)cc1)c1ccco1 (stereo not drawn) | 0.646 µM |
| COP(=O)(OC)C(OC(=O)COc1ccc(Cl)cc1Cl)c1ccco1 (stereo not drawn) | 0.339 µM |
| COP(=O)(OC)C(OC(=O)COc1c(Cl)cccc1Cl)c1ccco1 (stereo not drawn) | 324 µM |
| COP(=O)(OC)C(OC(=O)COc1cccc(Cl)c1Cl)c1ccco1 (stereo not drawn) | 447 µM |
| COP(=O)(OC)C(OC(=O)COc1ccc(Cl)cc1C)c1ccco1 (stereo not drawn) | 3.8 µM |
| COP(=O)(OC)C(OC(=O)COc1ccc(Cl)c(C)c1)c1ccco1 (stereo not drawn) | 3.63 µM |
| COP(=O)(OC)C(OC(=O)COc1cc(C)ccc1Cl)c1ccco1 (stereo not drawn) | 87.1 µM |

Reference: ChEMBL document CHEMBL3045289, “Molecular docking and three-dimensional quantitative structure-activity relationship studies on the binding modes of herbicidal 1-(substituted phenoxyacetoxy)alkylphosphonates to the E1 component of pyruvate dehydrogenase” (J Agric Food Chem, 2007)
